Reference: article PMC10580023 (RSC Advances, 2023)

Assays:
Format in all cases: cell-based
[1] = tested on: RAW 264.7 cells; assay: IL-6 secretion by ELISA in LPS-stimulated macrophages; conditions: pre-treatment 24 h, then LPS 1 μg mL^−1 for 4 h; ELISA of supernatant
Summary of the method: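 RAW 264.7 macrophages (within passage 30) grown in DMEM with 10% FBS and 1% antibiotic-antimycotic at 37 °C, 5% CO2. Test compound at 25, 50 and 100 μM (legend: 0, 25, 50 μM) for 24 h, then LPS 1 μg mL⁻¹ for 4 h. Supernatant IL-6 measured by commercial ELISA kit. Three independent experiments, mean ± SD, compared with the LPS group.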

[2] = tested on: RAW 264.7 cells; assay: Intracellular ROS by DCFH-DA probe in LPS-stimulated macrophages; conditions: Mus musculus, RAW264.7, read-out: ROS inhibition rate
Summary of the method: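 RAW 264.7 macrophages (DMEM/10% FBS, 37 °C, 5% CO₂) pre-treated with test compound for 24 h, then stimulated with LPS 1 μg mL⁻¹ for 4 h. Cells harvested, loaded with DCFH-DA for 30 min at 37 °C in the dark, and washed three times with PBS. DCF fluorescence read on a multimode imaging reader and […]. Mean ± SD of three independent experiments.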

[3] = tested on: RAW 264.7 cells; assay: TNF-α secretion by ELISA in LPS-stimulated macrophages; conditions: pre-treatment 24 h, then LPS 1 μg mL^−1 for 4 h; ELISA of supernatant
[4] = tested on: RAW 264.7 cells; assay: CCK-8 cell viability
Summary of the method: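 Mouse RAW 264.7 macrophages (passage ≤30) grown in DMEM with 10% FBS and 1% antibiotic-antimycotic at 37 °C under 5% CO₂. Seeded at 10⁵ per well and left overnight. Exposed to test compound at 0–200 μM for 24 h. Viability read with a CCK-8 kit as % cell viability; IC50 calculated by curve fitting. Mean ± SD of three independent experiments.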

## C=C(C[C@@H]1CCOc2ccccc21)c1ccc(Cl)cc1 [3al]
[1]
  Prevention of LPS-induced IL-6 secretion: able to prevent LPS-induced IL-6 secretion

## Cc1c(C)c2c(c(C)c1O)CCC(C)(C(=O)O)O2 (centres unmarked) [Trolox, reference compound]
[2]
  inhibition at 25 µM: -3%
  inhibition at 50 µM: 20%

## C=C(C[C@@H]1CCSc2ccc(C)cc21)c1ccccc1 [3ax]
[2]
  inhibition at 25 µM: 32%
  inhibition at 50 µM: 49%
[3]
  Prevention of LPS-induced TNF-α secretion: no effect

## C=C(C[C@@H]1CCOc2ccc(C)cc21)c1ccccc1 [3ac]
[2]
  inhibition at 25 µM: -24%
  inhibition at 50 µM: 23%
[3]
  Prevention of LPS-induced TNF-α secretion: no effect

## C=C(C[C@@H]1CCOc2ccccc21)c1ccc(C)cc1 [3aj]
[4]
  Cytotoxicity (in words): little cytotoxicity
[1]
  Prevention of LPS-induced IL-6 secretion: able to prevent LPS-induced IL-6 secretion

## C=C(C[C@@H]1CCSc2ccccc21)c1ccccc1C [3bd]
[2]
  inhibition at 50 µM: 52%

## C=C(C[C@@H]1CCSc2ccc(OC)cc21)c1ccccc1 [3aw]
[1]
  Prevention of LPS-induced IL-6 secretion: able to prevent LPS-induced IL-6 secretion

## C=C(C[C@@H]1CCOc2ccccc21)c1ccccc1C [3am]
[2]
  inhibition at 50 µM: 29%
